The source made the active and inactive calls. No rule for the calls is given here.
What was measured:
Candida tropicalis = assay: Antifungal activity against Candida tropicalis after 48 hrs; type: functional, organism-based
HepG2 = assay: Antiproliferative activity against human HepG2 cells after 72 hrs by XTT assay; type: functional, cell-based; settings: HepG2, 72 h
K562 [1] = assay: Cytostatic activity against human K562 cells after 72 hrs by MTT assay; type: functional, cell-based; settings: K562, 72 h
Outline: (§1)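 IC50 is the concentration that cuts cell growth by 50%, read by quantitative metabolic MTT staining after a 3-day treatment. The resistant sublines were made by raising the concentration of the cytotoxic drug step by step. CEM-DNR-bulk (daunorubicin-selected) stably overexpresses mrp-1. K562-TAX (paclitaxel-selected) expresses only mdr-1. HCT116p53−/− carries null p53 alleles. BJ and MRC-5 are nonmalignant fibroblasts.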

CCRF-CEM = assay: Cytostatic activity against human CCRF-CEM cells after 72 hrs by MTT assay; type: functional, cell-based; outline: as §1
[2] = Cytotoxicity against human HuH7 cells infected with Hepatitis C virus subtype 1b; type: cell-based, Huh-7
Escherichia coli [3] = assay: Antibacterial activity against Escherichia coli CCM 3954 after 24 hrs; type: functional, organism-based
Candida parapsilosis = assay: Antifungal activity against Candida parapsilosis after 48 hrs; type: functional, organism-based
Hepatitis C virus [4] = assay: Antiviral activity against Hepatitis C virus subtype 2a infected in human HuH7 cells; type: functional, organism-based, Hepacivirus hominis; settings: genotype 2a, Huh-7
Staphylococcus aureus [5] = assay: Antibacterial activity against methicillin-resistant Staphylococcus aureus MRSA 4591 after 24 hrs; type: functional, organism-based
Enterococcus faecalis = assay: Antibacterial activity against Enterococcus faecalis CCM 4224 after 24 hrs; type: functional, organism-based
Staphylococcus aureus [6] = assay: Antibacterial activity against Staphylococcus aureus CCM 3953 after 24 hrs; type: functional, organism-based
Pseudomonas aeruginosa [7] = assay: Antibacterial activity against Pseudomonas aeruginosa CCM 3955 after 24 hrs; type: functional, organism-based
[8] = test system: Staphylococcus haemolyticus; assay: Antibacterial activity against methicillin-resistant Staphylococcus haemolyticus A/16568 after 24 hrs; type: functional, organism-based
HL-60 = assay: Antiproliferative activity against human HL60 cells after 72 hrs by XTT assay; type: functional, cell-based; settings: HL-60, 72 h
Outline: (§2)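 Antiproliferative test on HL-60 promyelocytic leukemia and HeLa S3 cervical carcinoma cells growing in liquid suspension.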

Candida albicans = assay: Antifungal activity against Candida albicans after 48 hrs; type: functional, organism-based
MRC5 = assay: Cytostatic activity against human MRC5 cells after 72 hrs by MTT assay; type: ADME, cell-based; settings: MRC5, 72 h; outline: as §1
Escherichia coli [9] = assay: Antibacterial activity against multi-resistant Escherichia coli C/16702 after 24 hrs; type: functional, organism-based
HCT-116 [10] = assay: Cytostatic activity against p53-deficient human HCT116 cells after 72 hrs by MTT assay; type: functional, cell-based; settings: HCT-116, 72 h; outline: as §1
A549 = assay: Cytostatic activity against human A549 cells after 72 hrs by MTT assay; type: functional, cell-based; settings: A549, 72 h; outline: as §1
BJ = assay: Cytostatic activity against human BJ cells after 72 hrs by MTT assay; type: ADME, cell-based; outline: as §1
HCT-116 [11] = assay: Cytostatic activity against human HCT116 cells after 72 hrs by MTT assay; type: functional, cell-based; settings: HCT-116, 72 h; outline: as §1
Pseudomonas aeruginosa [12] = assay: Antibacterial activity against multi-resistant Pseudomonas aeruginosa A/16575 after 24 hrs; type: functional, organism-based
Hepatitis C virus [13] = assay: Antiviral activity against Hepatitis C virus subtype 1b infected in human HuH7 cells; type: functional, organism-based, Hepacivirus hominis; settings: genotype 1b, Huh-7
[14] = Cytostatic activity against human CEM-DNR-bulk cells after 72 hrs by MTT assay; type: functional, cell-based; outline: as §1
[15] = Antiproliferative activity against human HeLaS3 cells after 72 hrs by XTT assay; type: functional, cell-based; settings: HeLa S3, 72 h; outline: as §2
Pichia kudriavzevii = assay: Antifungal activity against Candida crusei after 48 hrs; type: functional, organism-based
K562 [16] = assay: Cytostatic activity against paclitaxel-resistant human K562 cells after 72 hrs by MTT assay; type: functional, cell-based; settings: K562, 72 h; outline: as §1
[17] = Cytotoxicity against human HuH7 cells infected with Hepatitis C virus subtype 2a; type: cell-based, Huh-7

Row | SMILES | Activity (Candida tropicalis) | IC50 (HepG2) | IC50 (K562 [1]) | IC50 (CCRF-CEM) | CC50 [2] | Activity (Escherichia coli [3]) | Activity (Candida parapsilosis) | EC50 (Hepatitis C virus [4]) | Activity (Staphylococcus aureus [5]) | Activity (Enterococcus faecalis) | Activity (Staphylococcus aureus [6]) | Activity (Pseudomonas aeruginosa [7]) | Activity [8] | IC50 (HL-60) | Activity (Candida albicans) | IC50 (MRC5) | Activity (Escherichia coli [9]) | IC50 (HCT-116 [10]) | IC50 (A549) | IC50 (BJ) | further results
1 | Cc1nc(N)c2ccn([C@@H]3O[C@H](CO)[C@@H](O)[C@H]3O)c2n1 | inactive | > 20 µM | > 20 µM | > 20 µM | > 44 µM | inactive | inactive | > 44 µM | inactive | inactive | inactive | inactive | inactive | > 20 µM | inactive | > 100 µM | inactive | > 20 µM | > 100 µM | > 100 µM | IC50 (HCT-116 [11]): > 20 µM; Activity (Pseudomonas aeruginosa [12]): inactive; EC50 (Hepatitis C virus [13]): > 44 µM; IC50 [14]: > 20 µM; IC50 [15]: > 20 µM; Activity (Pichia kudriavzevii): inactive; IC50 (K562 [16]): > 20 µM; CC50 [17]: > 44 µM
2 | Cc1nc(N)c2c(I)cn([C@@H]3O[C@H](CO)[C@@H](O)[C@H]3O)c2n1 | inactive | 6.31 µM | 5.12 µM | 9.03 µM | > 44 µM | inactive | inactive | > 44 µM | inactive | inactive | inactive | inactive | inactive | 2.05 µM | inactive | 85.8 µM | inactive | > 20 µM | 12.1 µM | 24.6 µM | IC50 (HCT-116 [11]): > 20 µM; Activity (Pseudomonas aeruginosa [12]): inactive; EC50 (Hepatitis C virus [13]): 2.45 µM; IC50 [14]: 3.48 µM; IC50 [15]: 4.18 µM; Activity (Pichia kudriavzevii): inactive; IC50 (K562 [16]): 1.11 µM; CC50 [17]: > 44 µM
3 | CN(C)c1ncnc2c1c(-c1cc3ccccc3o1)cn2[C@@H]1O[C@H](CO)[C@@H](O)[C@H]1O | inactive | > 20 µM | > 20 µM | > 20 µM | > 44 µM | inactive | inactive | > 44 µM | inactive | inactive | inactive | inactive | inactive | > 20 µM | inactive | > 100 µM | inactive | > 20 µM | > 20 µM | > 100 µM | IC50 (HCT-116 [11]): > 20 µM; Activity (Pseudomonas aeruginosa [12]): inactive; EC50 (Hepatitis C virus [13]): 19.2 µM; IC50 [14]: > 20 µM; IC50 [15]: > 20 µM; Activity (Pichia kudriavzevii): inactive; IC50 (K562 [16]): > 20 µM; CC50 [17]: > 44 µM
4 | COc1ncnc2c1c(-c1ccccc1)cn2[C@@H]1O[C@H](CO)[C@@H](O)[C@H]1O | inactive | > 20 µM | > 20 µM | > 20 µM | > 44 µM | inactive | inactive | > 44 µM | inactive | inactive | inactive | inactive | inactive | > 20 µM | inactive | > 100 µM | inactive | > 20 µM | > 20 µM | > 100 µM | IC50 (HCT-116 [11]): > 20 µM; Activity (Pseudomonas aeruginosa [12]): inactive; EC50 (Hepatitis C virus [13]): 21 µM; IC50 [14]: > 20 µM; IC50 [15]: > 20 µM; Activity (Pichia kudriavzevii): inactive; IC50 (K562 [16]): > 20 µM; CC50 [17]: > 44 µM
5 | O=c1[nH]cnc2c1c(-c1ccsc1)cn2[C@@H]1O[C@H](CO)[C@@H](O)[C@H]1O | inactive | > 15 µM | > 20 µM | 14.5 µM | > 44 µM | inactive | inactive | > 44 µM | inactive | inactive | inactive | inactive | inactive | 12 µM | inactive | > 100 µM | inactive | > 20 µM | > 20 µM | > 100 µM | IC50 (HCT-116 [11]): > 20 µM; Activity (Pseudomonas aeruginosa [12]): inactive; EC50 (Hepatitis C virus [13]): 14.3 µM; IC50 [14]: > 20 µM; IC50 [15]: > 20 µM; Activity (Pichia kudriavzevii): inactive; IC50 (K562 [16]): > 20 µM; CC50 [17]: > 44 µM
6 | Cc1ncnc2c1c(I)cn2[C@@H]1O[C@H](CO)[C@@H](O)[C@H]1O | inactive | 3.46 µM | 17.8 µM | 5.48 µM | 20.9 µM | inactive | inactive | 8.75 µM | inactive | inactive | inactive | inactive | inactive | 2.65 µM | inactive | 13.3 µM | inactive | 7.57 µM | 12.2 µM | > 100 µM | IC50 (HCT-116 [11]): 4.72 µM; Activity (Pseudomonas aeruginosa [12]): inactive; EC50 (Hepatitis C virus [13]): 2.16 µM; IC50 [14]: 12.6 µM; IC50 [15]: 4.08 µM; Activity (Pichia kudriavzevii): inactive; IC50 (K562 [16]): > 20 µM; CC50 [17]: 13.8 µM

From ChEMBL document CHEMBL3124843, “Synthesis, cytostatic, antimicrobial, and anti-HCV activity of 6-substituted 7-(het)aryl-7-deazapurine ribonucleosides” (J Med Chem, 2014)
